Data reported in paper PMC10655067 (RSC Chemical Biology, 2020).
Entries after “also recorded” stand apart in the source; their conditions may differ.

Tests used:
TRPC5:C5 = settings: read-out: TRPC5:C5 IC50; cited from earlier work
TRPC4:C4 [1] = settings: read-out: TRPC4:C4 IC50; cited from earlier work
[2] = cited from earlier work
TRPC4:C4 [3] = biological target: T1, TRPC4:C4 (Homo sapiens, UniProt Q9UBN4); settings: read-out: TRPC4:C4 IC50; 10 nM EA was used as activator; cited from earlier work
T1 sequence (Q9UBN4 1-893 isoform Q9UBN4-2): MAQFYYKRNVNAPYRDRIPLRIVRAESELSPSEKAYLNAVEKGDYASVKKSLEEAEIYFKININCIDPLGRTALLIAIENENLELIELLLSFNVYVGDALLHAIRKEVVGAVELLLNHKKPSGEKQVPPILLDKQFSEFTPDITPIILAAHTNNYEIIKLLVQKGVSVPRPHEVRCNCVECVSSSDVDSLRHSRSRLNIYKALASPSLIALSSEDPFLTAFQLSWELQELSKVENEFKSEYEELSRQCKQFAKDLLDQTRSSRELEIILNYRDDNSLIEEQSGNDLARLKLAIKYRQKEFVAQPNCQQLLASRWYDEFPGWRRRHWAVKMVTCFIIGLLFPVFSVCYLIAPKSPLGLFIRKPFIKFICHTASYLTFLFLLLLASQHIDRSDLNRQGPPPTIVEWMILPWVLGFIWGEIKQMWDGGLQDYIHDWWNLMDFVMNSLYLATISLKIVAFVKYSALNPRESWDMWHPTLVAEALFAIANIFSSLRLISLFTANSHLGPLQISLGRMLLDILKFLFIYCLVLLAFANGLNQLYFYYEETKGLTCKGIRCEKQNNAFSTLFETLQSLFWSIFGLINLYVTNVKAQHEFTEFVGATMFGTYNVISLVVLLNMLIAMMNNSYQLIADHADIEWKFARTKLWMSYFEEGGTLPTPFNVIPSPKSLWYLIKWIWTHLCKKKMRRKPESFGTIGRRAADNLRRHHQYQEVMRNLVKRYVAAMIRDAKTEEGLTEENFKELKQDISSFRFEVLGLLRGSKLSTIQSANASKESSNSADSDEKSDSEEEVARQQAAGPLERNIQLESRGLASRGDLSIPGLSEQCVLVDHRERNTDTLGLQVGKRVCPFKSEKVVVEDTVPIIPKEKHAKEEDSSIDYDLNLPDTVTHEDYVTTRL

TRPC5-SYFP2 = biological target: T2, TRPC5-SYFP2 (Homo sapiens, UniProt Q9UL62); experiment: Competition photoaffinity labelling; assay type: binding; settings: Pico145 10 μM pre-treatment; 300 nM Pico145-DAAlk 5
T2 sequence (Q9UL62 1-973): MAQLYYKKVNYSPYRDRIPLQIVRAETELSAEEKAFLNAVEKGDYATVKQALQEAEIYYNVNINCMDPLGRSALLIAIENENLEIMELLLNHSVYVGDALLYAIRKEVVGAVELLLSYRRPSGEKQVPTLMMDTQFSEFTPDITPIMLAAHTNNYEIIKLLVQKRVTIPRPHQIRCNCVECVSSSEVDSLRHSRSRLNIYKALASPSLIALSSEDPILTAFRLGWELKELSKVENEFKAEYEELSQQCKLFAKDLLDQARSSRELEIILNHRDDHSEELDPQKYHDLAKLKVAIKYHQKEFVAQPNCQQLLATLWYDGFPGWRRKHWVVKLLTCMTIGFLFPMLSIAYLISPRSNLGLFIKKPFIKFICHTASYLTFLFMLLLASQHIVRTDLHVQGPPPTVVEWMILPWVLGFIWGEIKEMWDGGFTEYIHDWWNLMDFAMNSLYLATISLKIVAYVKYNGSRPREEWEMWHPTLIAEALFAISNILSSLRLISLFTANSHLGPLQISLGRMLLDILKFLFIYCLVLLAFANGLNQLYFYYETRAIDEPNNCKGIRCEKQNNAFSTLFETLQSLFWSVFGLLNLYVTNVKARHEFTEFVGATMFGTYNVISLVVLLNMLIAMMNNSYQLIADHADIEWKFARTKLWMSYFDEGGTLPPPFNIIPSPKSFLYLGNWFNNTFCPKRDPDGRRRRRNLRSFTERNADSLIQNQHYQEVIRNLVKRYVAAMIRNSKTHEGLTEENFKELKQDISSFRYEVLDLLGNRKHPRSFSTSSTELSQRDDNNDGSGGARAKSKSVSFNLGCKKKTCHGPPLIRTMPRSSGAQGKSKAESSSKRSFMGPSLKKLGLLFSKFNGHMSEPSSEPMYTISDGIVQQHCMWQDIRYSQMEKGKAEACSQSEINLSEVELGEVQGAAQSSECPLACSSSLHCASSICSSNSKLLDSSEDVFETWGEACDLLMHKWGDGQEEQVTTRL
Outline: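 Tetracycline-induced (1 μg ml−1, 24 h) cells in SBS pre-treated 30 min at 37 °C with test compound or DMSO, then 30 min at 37 °C with 300 nM diazirine-alkyne probe plus competitor. Streptavidin-HRP/anti-GFP blots; biotin/GFP densitometry versus probe-only control; n = 3; one-way ANOVA, Dunnett.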

TRPC4-C1 = TRPC4-C1 (Homo sapiens, UniProt P48995+Q9UBN4); settings: read-out: TRPC4-C1 IC50; 10 nM EA was used as activator; cited from earlier work
TRPC4-C1, sequence (P48995 whole entry, one chain of several): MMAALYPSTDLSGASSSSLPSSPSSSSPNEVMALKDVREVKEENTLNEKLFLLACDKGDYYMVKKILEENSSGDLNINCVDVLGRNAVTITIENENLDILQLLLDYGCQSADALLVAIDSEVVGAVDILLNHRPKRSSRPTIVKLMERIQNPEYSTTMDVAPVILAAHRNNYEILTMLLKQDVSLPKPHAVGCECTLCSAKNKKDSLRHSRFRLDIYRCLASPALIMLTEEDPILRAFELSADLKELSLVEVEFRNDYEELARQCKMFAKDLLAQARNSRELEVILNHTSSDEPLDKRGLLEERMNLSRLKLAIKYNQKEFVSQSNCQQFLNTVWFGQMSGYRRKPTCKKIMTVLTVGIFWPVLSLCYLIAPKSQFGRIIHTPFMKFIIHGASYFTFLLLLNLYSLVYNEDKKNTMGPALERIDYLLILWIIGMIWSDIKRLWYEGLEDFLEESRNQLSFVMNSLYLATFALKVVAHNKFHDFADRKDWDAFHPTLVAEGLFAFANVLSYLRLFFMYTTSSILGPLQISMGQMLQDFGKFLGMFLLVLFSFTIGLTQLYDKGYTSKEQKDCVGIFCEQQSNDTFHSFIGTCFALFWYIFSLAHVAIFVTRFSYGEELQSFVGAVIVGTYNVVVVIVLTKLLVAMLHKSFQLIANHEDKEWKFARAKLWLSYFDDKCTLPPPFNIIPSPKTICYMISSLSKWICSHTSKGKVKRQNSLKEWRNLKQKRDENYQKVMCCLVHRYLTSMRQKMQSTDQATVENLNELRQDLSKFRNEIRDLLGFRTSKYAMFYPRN

| Compound | IC50 (TRPC5:C5) [nM] | IC50 (TRPC4:C4 [1]) [nM] | Oral bioavailability [2] | IC50 (TRPC4:C4 [3]) [nM] | Effect on TRPC5 photoaffinity labelling with Pico145-DAAlk 5 (TRPC5-SYFP2) | IC50 (TRPC4-C1) [nM] |
| --- | --- | --- | --- | --- | --- | --- |
| O=C1CN(c2cn[nH]c(=O)c2Cl)CCN1Cc1ccccc1C(F)(F)F [GFB-8438] | 180 to 280 | 290 |  |  |  |  |
| Cn1c(=O)n(CCCO)c(=O)c2c1nc(Oc1cccc(OC(F)(F)F)c1)n2Cc1ccc(Cl)cc1 [Pico145 1] |  |  | orally bioavailable | 0.35 | inhibition of TRPC5 labelling; also recorded: inhibits photoaffinity labelling | 0.03 |
